We go through 98 compounds from ChEMBL document CHEMBL4513216, “Probing the Open Global Health Chemical Diversity Library for Multistage-Active Starting Points for Next-Generation Antimalarials” (ACS Infect Dis, 2020).

A short description of the series: Toxicity liver stage against HepG2, at 10uM. The class given is cell-based. More on the design: test concentration 10 uM, cell line HepG2-A16-CD81EGFP. The note with it: human, HepG2-A16-CD81EGFP cells; read-out: INHIBITION
The procedure, abridged:
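Uninfected HepG2-A16-CD81EGFP cells, 3 × 10^3 per well, 1536-well, plated on prespotted compound at 10 μM final, parasite-free screening media added to match infected plates; puromycin 10 μM positive, DMSO 0.5% negative; run in parallel with 48 h PbLuc assay at 37 °C, 5% CO2; viability by CellTiter-Glo luminescence, normalized to controls.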
With `CN1C(=O)CO[C@H](c2ccc(NC(=O)Nc3ccccc3)cc2)[C@H]1CO`, the cytotoxicity at 10 µM is -1.63%.

For the compound `CO[C@H]1COCCN(Cc2c[nH]c3ccccc23)C1`, the cytotoxicity at 10 µM turned out to be 4.65%.

Regarding `CCC(=O)Nc1ccccc1Sc1nc(Br)nn1C`, the cytotoxicity at 10 µM was 3.28%. As for `O=C(NCCOCCO)c1cccnc1Oc1ccc(Cl)cc1`, the figure is 1.38%. `COc1ccccc1CN1CC(O)CN(C(=O)OCC(C)C)CC1=O` (stereo not drawn): the cytotoxicity at 10 µM is -6.19%. In the case of `COc1ccc(S(=O)(=O)NCCC(O)c2ccccc2)c(C)c1` (stereo not drawn), the cytotoxicity at 10 µM was 0.174%. As for `O=C(c1ccc[nH]1)N1Cc2nccn2CC(COc2cccnc2)C1` (stereo not drawn), the figure is 18.1%; as for `O=C(c1cccc(F)c1)N1CCc2ncc(Cn3cccn3)n2CC1`, 2.05%.

For the compound `O=C(NC1CC1)[C@@H]1CCO[C@@H]2CCN(C3CCCC3)C[C@H]21`, the cytotoxicity at 10 µM is 13.3%. Take `CC(=O)N1CCCC2(CN(Cc3ccccc3C(F)(F)F)CCO2)C1` (stereo not drawn): the cytotoxicity at 10 µM came to 7.28%.

With `COc1ccc(C2SCC(=O)Nc3ccsc32)cc1OC` (stereo not drawn), the cytotoxicity at 10 µM is -0.898%. Turning to `CCOC(=O)N1CCN(c2nc(N3CCCC3)c3ccccc3n2)CC1`, the cytotoxicity at 10 µM was -5.31%. As for `Cc1cc(SCC(N)=O)nc(-c2cccc(F)c2)n1`, the figure is -1.9%. Consider `CS(=O)(=O)N1CC[C@]2(C[C@@H](OCC3CCC3)CO2)C1`, for which the cytotoxicity at 10 µM was -6.66%. As for `Cn1cc(-c2ncnc3c2CCN(C(=O)N2CCOCC2)CC3)cn1`, the figure is -11.3%.

Turning to `CC(C)N(C)C(=O)C1=NOC2(CCN(C(=O)c3ccncc3)C2)C1` (stereo not drawn), the cytotoxicity at 10 µM was -0.237%. Then `CCn1cc(C(=O)NCc2ccc3c(c2)OCO3)c(C)n1`, with 9.9%; and `Cc1ccc(Cn2nc(C)c3c(C(=O)O)c(Cl)c(C)nc32)cc1`, with 5.53%; and `COCCCNc1cc(C)nn2cnnc12`, with 6%. With `Cc1nn(C)c2c(=O)n(C(C)C)c(NCC3CCCO3)nc12` (stereo not drawn), the cytotoxicity at 10 µM stood at 13.9%. For `O=C(c1ccc(-c2ccc(O)nc2)s1)N1CCSCC1`, the cytotoxicity at 10 µM is 3.96%. With `CN1CCN(C(=O)CCn2ncc3ccccc32)CC(C(N)=O)C1` (stereo not drawn), the cytotoxicity at 10 µM stood at 4.33%.

As for `Cc1cc2c(=O)n(CC(=O)N3CCn4cccc4C3C(C)C)cnc2s1` (stereo not drawn), the cytotoxicity at 10 µM stood at 3.77%. Then `COCC(=O)NCc1cnc(C)nc1-c1cn(C)c2ccc(OC)cc12`, with 11.9%; and `COCCNc1ncc(-c2cccc(OC)c2)c(-c2nccn2C)n1`, with 7.49%; and `CNc1cnc(CC2COCCN(Cc3cccc(C)n3)C2)cn1` (stereo not drawn), with 8%. As for `CNC(=O)C1CN(C(C)C)CCN1c1nc(C)cc(C)n1` (stereo not drawn), the figure is -10.4%; as for `Cc1oc2c(c1C(=O)N1CC[C@H](O)[C@]3(CCCO3)C1)CCCC2`, 2.75%; as for `COc1ccc(C(=O)N2CCOCC2c2[nH]ncc2C)cc1F` (stereo not drawn), 2.21%. Then `c1ccc(CN2CCCC[C@H]3CN(c4ncccn4)C[C@H]32)cc1`, with -3.81%; and `CCn1cc(CNCC(c2ccc(Cl)cc2)n2cccn2)cn1` (stereo not drawn), with 6.67%; and `CCOC(=O)CCCc1ccc2c(c1)CC(=O)N2`, with 1.23%. For `CN1CCC(N(Cc2ccccc2)C(=O)c2ccn3ccnc3c2)CC1`, the cytotoxicity at 10 µM is 5.63%.

As to `CC1COc2ccccc2N1C(=O)CCc1cscn1` (stereo not drawn), the cytotoxicity at 10 µM was found to be 1.88%. Then `CN(Cc1cc2ccccc2o1)S(C)(=O)=O`, with 1.66%; and `CCS(=O)(=O)Cc1csc(-c2ccc(S(C)(=O)=O)cc2)n1`, with 8.8%. Consider `CC1CN(C(=O)C2(c3cccc(F)c3)CCOCC2)CCO1` (stereo not drawn), for which the cytotoxicity at 10 µM was determined as 4.89%. Then `COc1ccc2c(c1)CCCN2C(=O)CN1CCOC(CN(C)C)C1` (stereo not drawn), with -2.93%.

Turning to `CCCc1cc(C(=O)NCCCC(=O)N2Cc3ccccc3C2)[nH]n1`, the cytotoxicity at 10 µM was determined as 8.81%. Then `CCc1cc(CNC(=O)N(C2CC2)C(C)c2ccco2)on1` (stereo not drawn), with -0.335%. Then `O=C(NCc1ccccn1)NCC(c1ccco1)N1CCCC1` (stereo not drawn), with -2.56%. As to `O=C1OCCN1CCS(=O)(=O)c1cccc(Cl)c1`, the cytotoxicity at 10 µM was -0.82%. Turning to `CCOc1cccc(COC(=O)c2cscn2)n1`, the cytotoxicity at 10 µM is -0.262%.

For the compound `N#Cc1nccnc1NC1CCN(c2ccccc2Br)C1` (stereo not drawn), the cytotoxicity at 10 µM was found to be 3.92%.

On to `CC(C)c1nnc2n1CC(CNCc1nnc(C(C)(C)C)o1)CC2` (stereo not drawn), for which the cytotoxicity at 10 µM was -21.6%. In the case of `Cc1nc2ccccc2n(Cc2nnnn2C2CC2)c1=O`, the cytotoxicity at 10 µM is -10.3%. Then `Cc1ncc(CN(C)Cn2nc(-c3ccccc3)oc2=O)s1`, with -2.81%. As for `C1CCN(CCOC2CCNCC2)CC1`, the figure is 6.88%; as for `O=C(NCCC(=O)N1CCCC1)c1cccnc1`, 11%. As for `CCC(C)(C)NC(=O)CSCc1ccc(S(=O)(=O)N(C)C)o1`, the figure is 5.94%. `Cc1ccc2c(c1)OCCCC2NCc1nccn1Cc1ccccc1` (stereo not drawn): the cytotoxicity at 10 µM was -9.4%. With `O=S(=O)(NCc1ccc(S(=O)(=O)N2CCCC2)s1)c1cc(Cl)ccc1Cl`, the cytotoxicity at 10 µM is -43.4%. In the case of `NC(=O)NC(CC(=O)N1CCc2sccc2C1)c1ccccc1F` (stereo not drawn), the cytotoxicity at 10 µM came to 3.5%. Then `Cn1ncc2c1CCCC2NCc1cccnc1` (stereo not drawn), with 0.999%; and `CC(=O)N1CCCN(C(=O)NCCCNS(C)(=O)=O)CC1`, with -10.3%; and `Cc1noc(COCC(=O)Nc2ncccc2Br)n1`, with 2.13%. On to `CCSc1ccc(C(=O)Nc2c(C)nn(C(C)C)c2C)cn1`, for which the cytotoxicity at 10 µM was -24.4%. For the compound `CC(CN1CCN(C)CC1)NC(=O)c1cc(Cl)c2c(c1)OCO2` (stereo not drawn), the cytotoxicity at 10 µM is -14%.

With `CS(=O)(=O)N1CCC2(CC1)CC(CC(=O)NCC1CC1)c1ccccc12` (stereo not drawn), the cytotoxicity at 10 µM turned out to be 7.65%. For the compound `CCCc1cc(C(=O)N(CC)Cc2ccncc2)[nH]n1`, the cytotoxicity at 10 µM was -6.52%. As for `CCN(CC)C(=O)C1CCCN(c2ncnc3oc(C)nc23)C1` (stereo not drawn), the figure is 1.61%; as for `Cc1cccc(C(C(=O)NCc2cc(C)[nH]n2)N(C)C)c1` (stereo not drawn), -3.07%. As for `O=C(O)c1cc(N2C[C@H](NC(=O)C3CCOCC3)[C@@H](C3CC3)C2)ccn1`, the figure is -4.23%; as for `CCCSCC(=O)N1CCCC2(CCC(=O)N(CCc3c[nH]cn3)C2)C1` (stereo not drawn), -0.0682%; as for `Cc1nc[nH]c1C(=O)N1CCCC2(CN(C)C(=O)O2)C1` (stereo not drawn), 1.2%. As for `COc1cccc(CCC2CCCN(C(=O)C3=NN(C)C(=O)CC3)C2)c1` (stereo not drawn), the figure is -2.06%. For the compound `CC(=O)c1cc(CC(=O)NCc2c(F)cccc2F)cs1`, the cytotoxicity at 10 µM was -8.51%.

Consider `CCCN(C)C(=O)c1ccc2c(c1)[nH]c(=O)n2CCOCC`, for which the cytotoxicity at 10 µM is -30.6%.

As to `Cc1ccc(OC2(C(=O)O)CCN(C(=O)c3ccc(F)cc3)CC2)cn1`, the cytotoxicity at 10 µM is -18.1%. As for `O=C(N[C@@H]1CCNC[C@H]1O)c1ccc(F)c(Cl)c1`, the figure is -11.1%; as for `COC(=O)Nc1ccc(CNc2cncc(-n3cccn3)n2)cc1`, -5.78%.

On to `CCc1c(C(=O)N2CCNC(=O)C2)cnn1C(C)(C)C`, for which the cytotoxicity at 10 µM is -20.3%. As for `CCN1CCOC(CNCc2ccc(OCc3ccccn3)cc2)C1` (stereo not drawn), the figure is -7.83%; as for `CC(O)CNCc1c(C(C)C)nn(C)c1N1CCOCC1` (stereo not drawn), -3.48%; as for `O=C(NCC1CCOC1)Nc1ccc(Oc2ccc(F)cc2)nc1` (stereo not drawn), -13.7%. As for `CC(Nc1cccc(CN2CCOC2=O)c1)C(=O)NC(=O)NC(C)(C)C` (stereo not drawn), the figure is -10.9%; as for `O=C(CCc1ccc(-c2ccccc2)[nH]1)N1CCCC(n2ccnc2)C1` (stereo not drawn), -15.7%; as for `CC(C)(C)c1cc(NC(=O)CN2CCC(N3CCNC3=O)CC2)on1`, -2.05%. For the compound `Cc1cnn(CC2CCCN2C(=O)c2ccc(Cl)cc2F)c1` (stereo not drawn), the cytotoxicity at 10 µM is -19%. Then `CCn1ccnc1CN1CCCN(C(=O)Cc2ccc(C)cc2)CC1`, with -7.29%; and `CCN(Cc1cccc(F)c1)Cc1nc2c(cnn2C)c(=O)[nH]1`, with 3.71%. `CC(=O)N(Cc1ncc(C)o1)C1CCN(Cc2ccon2)C1` (stereo not drawn): the cytotoxicity at 10 µM was -9.03%.

Take `Cn1ccnc1CN1CCCN(C(=O)c2ccc3c(c2)COC3)CC1`: the cytotoxicity at 10 µM is -10.9%.

Consider `Cn1cc(C(=O)NC2CCN(Cc3ccn(C)c(=O)c3)CC2)cn1`, for which the cytotoxicity at 10 µM is -16.7%. In the case of `CNc1nc(CNC(=O)Nc2cccc(F)c2C)cs1`, the cytotoxicity at 10 µM was -5.43%. `Cc1cccc(-c2nc(CN3CCc4cnc(C)nc4C3)no2)c1`: the cytotoxicity at 10 µM was -8.42%.

Consider `CC(C)c1noc(CCC(=O)NCC2CCOC2)n1` (stereo not drawn), for which the cytotoxicity at 10 µM was found to be 4.57%. On to `Cc1cnc(CN(C)C2CCN(Cc3ccccc3C#N)C2)o1` (stereo not drawn), for which the cytotoxicity at 10 µM is 1.08%. Then `COCCc1noc(CN2CCCC2c2c(C)nn(C)c2C)n1` (stereo not drawn), with -5.73%; and `FC(F)(F)Cn1ccnc1CN1CCOC(Cn2cccn2)C1` (stereo not drawn), with 0.0962%; and `Cc1nn(C)c(Cl)c1C1CCCN1CC(=O)NCc1ccccn1` (stereo not drawn), with -2.07%. For `CC(C)c1nnc(NC(=O)NCc2ccc(CO)c(F)c2)s1`, the cytotoxicity at 10 µM was 6.54%.

For the compound `Cc1ccoc1C(=O)N1Cc2c(CN3CCCCC3)nn(C)c2C1`, the cytotoxicity at 10 µM is -1.16%. Then `CN(C)C(=O)CO[C@H]1CN(Cc2ccccc2)[C@@H]2CCCO[C@H]12`, with -8.1%.

Consider `c1cncc(N2CCCC3(CCN(CC4CCCO4)CC3)C2)c1` (stereo not drawn), for which the cytotoxicity at 10 µM stood at 5.15%. Then `COc1cccc(-c2n[nH]cc2CNC2CCN(C3CC3)CC2)c1`, with -3.78%. As for `COc1cccc(-n2cc3[nH]c(=O)[nH]n3c2=O)c1`, the figure is -6.47%; as for `COCCC(=O)NCC1CCC(C(c2ccccn2)N(C)C)CC1` (stereo not drawn), 11.5%.
